# Screens from PubChem BioAssay.
# Sampled rows, rich in hits. Any-hit rate of the full collection: about 2.7%.
# PAFAH2 inh: inhibitors of human PAFAH2; recombinant PAFAH2, FP-rhodamine activity probe, fluorescence polarization; inhibition, % at 3.39 µM; 340,000 tested, 0.99% active;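 active = inhibition above the mean over all tested compounds plus 3 SD, cut at about 30% in these data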;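 note: inhibitors block probe labeling of enzyme so polarization drops; 0% = enzyme with DMSO and 100% = wells lacking PAFAH2 protein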
# PAFAH1B2 FP inh: inhibitors of human PAFAH1B2 | recombinant PAFAH1B2, FP-rhodamine activity probe, fluorescence polarization | inhibition, % at 3.39 µM | 340,000 tested, 1.2% active | AID 492953;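 active = inhibition above the mean of all tested compounds plus 3 SD, cut at about 24% in these data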;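 note: 0% = enzyme with DMSO and 100% = wells lacking PAFAH1B2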
# PAFAH1B3 inh: inhibitors of human PAFAH1B3; inhibition, % at 3.39 µM; recombinant PAFAH1B3, FP-rhodamine probe, fluorescence polarization; AID 492972; 340,000 tested, 0.28% active; Q15102;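 active = inhibition above the screen-wide average of all tested compounds plus 3 SD, cut at about 25% in these data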;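 note: 0% = enzyme with DMSO only and 100% = wells lacking PAFAH1B3 protein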
# ASAP1 inh: ASAP1 ArfGAP inhibition; Q9ULH1; ASAP1-stimulated ARF1 GTP hydrolysis, GDP FP detection; inhibition, % at 16.5 µM; 360,000 tested, 0.19% active; AID 624377; in the data active = inhibition above about 25%;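 note: 0% = vehicle with enzyme and substrate and 100% = no enzyme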
# pPAFAH inh: inhibitors of human plasma PAF acetylhydrolase (pPAFAH); recombinant pPAFAH, FP-rhodamine probe fluorescence polarization; inhibition, % at 3.39 µM; 330,000 tested, 1.5% active;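 active = inhibition above the mean inhibition across the screen plus 3 SD, cut at about 25% in these data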;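 note: inhibitors block binding of the rhodamine activity-based probe so polarization drops; 0% = enzyme with DMSO and 100% = wells lacking pPAFAH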
# Target sequence (Q13093 whole entry, looked up): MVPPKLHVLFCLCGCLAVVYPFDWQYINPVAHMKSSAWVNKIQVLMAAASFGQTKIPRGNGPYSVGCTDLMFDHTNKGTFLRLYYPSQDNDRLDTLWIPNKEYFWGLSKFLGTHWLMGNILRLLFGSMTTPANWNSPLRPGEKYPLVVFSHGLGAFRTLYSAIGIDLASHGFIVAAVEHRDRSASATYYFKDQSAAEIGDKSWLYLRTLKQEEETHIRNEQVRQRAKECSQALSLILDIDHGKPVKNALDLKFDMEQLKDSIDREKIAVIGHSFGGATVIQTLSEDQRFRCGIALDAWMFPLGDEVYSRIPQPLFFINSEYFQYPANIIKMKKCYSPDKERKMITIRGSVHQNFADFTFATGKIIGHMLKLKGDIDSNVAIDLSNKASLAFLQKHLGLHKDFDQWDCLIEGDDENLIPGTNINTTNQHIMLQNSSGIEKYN
# ARFGAP1 inh: inhibitors of rat ARFGAP1 | Q62848 | Arfgap1-stimulated ARF1 GTP hydrolysis, GDP FP detection | inhibition, % at 16.5 µM | 360,000 tested, 0.26% active;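 active = inhibition above a per-plate limit, mean inhibition of low control wells plus 3 SD, cut at about 25% in these data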;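 note: 0% = DMSO wells with enzyme and 100% = wells lacking Arfgap1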
# Target sequence (Q62848 1-136 limits assumed): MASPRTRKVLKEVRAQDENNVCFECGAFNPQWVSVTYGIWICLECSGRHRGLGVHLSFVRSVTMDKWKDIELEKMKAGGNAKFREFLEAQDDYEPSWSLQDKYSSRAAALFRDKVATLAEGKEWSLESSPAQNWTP
#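 Material: truncated rat Arfgap1 GAP domain; Incubation: compound-enzyme preincubation 20 min, reaction 120 min, detection 60 min, 25 °C; Read-out: percent inhibition of Arfgap1-stimulated GTP hydrolysis; Technique: FP, GDP Alexa 633 tracer displaced from anti-GDP antibody, 620/688 nm; Controls: No-Arfgap1 wells (100%) versus DMSO full-reaction wells (0%); Replication: single well per compound.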
# An asterisk follows results filed as active; . = no result given.
SMILES,PAFAH2 inh,PAFAH1B2 FP inh,PAFAH1B3 inh,ASAP1 inh,pPAFAH inh,ARFGAP1 inh
COc1ccc(NS(=O)(=O)c2cc(NC(=O)c3ccc(C)s3)ccc2N2CCOCC2)cc1,-9,0,-4,-4,27*,-8
Cc1cc(=O)[nH]c2ccc(S(=O)(=O)Nc3ccccc3)cc12,6,5,7,18,26*,4
CCN(CC)c1ccc(C(=O)O)cc1,0,2,7,6,2,-7
CCOC(=O)C1(C(=O)OCC)N=C(c2ccccc2)C=C1c1ccccc1,.,.,.,-4,.,-20
Cc1ccc(SCC(=O)NC(C)c2ccccc2)cc1 (stereo not drawn),0,34*,0,13,-4,3
COc1ccc(C(=O)NC(C)C2CC3CCC2C3)cc1 (stereo not drawn),3,16,7,4,3,-1
O=S(=O)(Nc1ccc(-n2cccc2)cc1)c1ccc(Cl)c(Cl)c1,-6,7,0,4,17,8
Cc1cc(N2CCCC2=O)cc(C)c1S(=O)(=O)NCCOc1ccc(C(C)(C)C)cc1,2,40*,2,9,3,5
O=[N+]([O-])c1cc(CN2CCCC2)c2cccnc2c1O,36*,4,19,.,66*,.
COC(=O)c1cc2c(c3c4cc(OC)ccc4n(S(=O)(=O)c4ccc(OC)cc4)c13)C(=O)N(Cc1ccco1)C2,.,.,.,8,.,3
O=C(Cc1ccc(Br)cc1)NCCc1ccc(F)cc1,0,26*,-1,-10,-4,10
O=S(=O)(c1ccc(Cl)cc1)N1CCC(n2cccc2)CC1,1,29*,2,0,4,-11
Cc1ccc(S(=O)(=O)N2CCCCC2)cc1NC(=O)COC(=O)c1cccc(O)c1,.,.,.,-1,.,14
CCCCCCCCN1C(=O)[C@@H](CC(=O)N2CCCCC2)C[C@@]2(C(=O)OC)C1=C[C@H](C1CCCC1)O[C@@H]2C,.,.,.,-6,.,1
Nc1nc2c(ncn2[C@@H]2O[C@H](C(=O)N[C@H](Cc3ccccc3)C(=O)NCCCc3ccccc3)[C@@H](O)[C@H]2O)c(=O)[nH]1,.,.,.,4,.,-3
C=CCCC[C@H]1OC(=O)[C@H](C)NC(=O)[C@H](C(C)C)NC(=O)[C@@H]2CCCN2C(=O)[C@H](Cc2ccccc2)OC(=O)[C@@H](C(C)C)N(C)C(=O)[C@H](C(C)C)NC(=O)C1(C)C,.,.,.,7,.,3
NC(=O)c1ncn([C@@H]2O[C@H](C(=O)N[C@H](Cc3ccccc3)C(=O)N3CCN(CC(=O)Nc4ccccn4)CC3)[C@@H](O)[C@H]2O)n1,.,.,.,-16,.,7
CCOc1cc(CNC(C)(C)CO)cc(Br)c1OCc1ccc(Cl)cc1Cl,7,3,1,5,34*,8
Cc1ccc(NS(=O)(=O)c2ccc(C(=O)NCc3cccnc3)cc2)cc1,2,-3,-2,-5,27*,0
Cc1cccc(C)c1NC(=O)CN(C)C(=O)c1cccc(NS(=O)(=O)c2ccccc2)c1,6,2,-1,-4,30*,6
CCCOC(=O)c1cc(-c2ccc(C=O)o2)ccc1Cl,-4,1,1,2,14,-6
Cc1nn(CCc2nn[nH]n2)c2nc(-c3ccc(C4CCCCC4)cc3)cc(C(F)(F)F)c12,17,0,-7,-15,27*,5
N#C/C(=C\Nc1ccc2cn[nH]c2c1)c1nc(-c2ccc(Cl)cc2)cs1,-26,-9,-20,29*,2,15
Cc1c([N+](=O)[O-])cc(S(=O)(=O)Nc2ccc(-c3ccc(N4CCCC4)nn3)cc2)cc1[N+](=O)[O-],14,12,2,-1,29*,-5
CCCCCCCC/C=C\CCCCCCCC(=O)NCCO,7,8,10,-4,3,7
SMILES,PAFAH2 inh,PAFAH1B2 FP inh,PAFAH1B3 inh,ASAP1 inh,pPAFAH inh,ARFGAP1 inh
CCCOc1cc(NCc2ccccc2)c2ncn(C(C)C)c2c1,9,4,-6,3,25*,0
O=c1oc(-c2cccs2)nc2sc3c(c12)CCCCC3,17,10,13,7,-6,18
CN(C(=O)COc1cc(=O)n(C)c2ccccc12)c1cccc(Cl)c1,5,2,6,-9,28*,6
COc1ccc(C(=O)N/N=C/c2sc3ccccc3c2O)cc1,21,8,17,.,13,.
Cc1ccc(S(=O)(=O)Nc2ccc(NC(=O)CN3CCCCC3)c(Cl)c2)cc1,3,8,10,10,26*,13
CCOCC(O)CSCc1ccc(Cl)cc1 (stereo not drawn),3,26*,-1,-9,2,-1
COC(=O)[C@]12C[C@H](CC(=O)NCCCN3CCCC3=O)C(=O)N(Cc3ccc4c(c3)OCO4)C1=C[C@H](C(C)(C)C)O[C@@H]2C,.,.,.,7,.,2
Cc1ccc(-n2c(Cc3cccn3C)nnc2SCC(=O)NCc2ccco2)cc1,3,1,3,4,29*,14
Cc1ccc(NC(=O)C(C)OC(=O)COc2cccc(C(F)(F)F)c2)cc1 (stereo not drawn),1,9,7,-3,6,8
CC1(C)OC(=O)C2=C(CC(CCc3ccccc3)OC2c2cccc(C(F)(F)F)c2)O1 (stereo not drawn),.,.,.,-5,.,-10
CCc1ccc(C(=O)/C=C2\Sc3ccccc3NC2=O)cc1,36*,4,5,7,17,12
COc1ccc(OCC(=O)Nc2cc(S(=O)(=O)N3CCCC3)ccc2Cl)cc1,0,2,5,12,.,-6
CN(C(=O)c1cccc(COc2ccc(Cl)cc2Cl)c1)c1ccccc1,-1,27*,-7,-7,2,8
O=C(NCc1ccccc1)c1cccc(COc2cc(Cl)ccc2Cl)c1,-15,8,2,0,-6,-6
Cc1cccc2c(N=O)c(O)[nH]c12,25,30*,53*,14,31*,3
COc1ccc(N(CC(=O)NCc2cccs2)S(=O)(=O)c2ccc(C(C)=O)cc2)cc1,.,.,.,-6,.,4
O=[N+]([O-])c1ccc(OS(=O)(=O)Cc2ccccc2)cc1,8,0,-1,-1,0,-14
C=C[C@]1(C)C=C2CC[C@H]3[C@@](C)(CCC[C@@]3(C)C(=O)O)[C@@H]2CC1,9,48*,0,.,4,.
Cc1cc2nc(SCC(=O)N(C)C)c3c(c2cc1C)CCCC3,5,-5,0,-1,31*,-2
COc1cc(/C=C/C(=O)OCC(=O)N2CCCCCC2)cc(OC)c1OC,.,.,.,8,.,4
CCOc1ccc(-n2nnnc2-c2nc3ccccc3s2)cc1,-8,-2,5,6,-6,-8
O=C(/C=N/O)Nc1ccc2sc3ccccc3c2c1,47*,42*,62*,-1,33*,4
